The values that follow come from ChEMBL document CHEMBL5352453, “Hit-to-lead optimization of a 2-aminobenzimidazole series as new candidates for chagas disease” (Eur J Med Chem, 2023).

Series [1] deals with Trypanosoma cruzi. Kind of series: Antitrypanosomal activity against intracellular Trypanosoma cruzi amastigote infected primary peritoneal mouse macrophages assessed as reduction in amastigote population. The format is functional. Further details: concentration or dose not given beside the values. Put shortly:
(§1)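 High-content imaging of primary mouse macrophages infected with T. cruzi. Counts both amastigotes per cell and percentage of infected cells. 96 h exposure, with maximal activity scored at 10 µM. IC50 and IC90 against intracellular amastigotes taken from the same 96 h incubation.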

In series [2] the test system is Trypanosoma cruzi. Kind of series: Antitrypanosomal activity against intracellular Trypanosoma cruzi amastigote infected mouse 3T3 cells assessed as reduction in amastigote population measured after 48 hrs.
The test system of series [3] is Trypanosoma cruzi. Kind of series: Antitrypanosomal activity against intracellular Trypanosoma cruzi amastigote infected primary peritoneal mouse macrophages assessed as reduction in amastigote population measured after 96 hrs. It is filed as functional, organism-based. The following applies: for IC50: 96 h; for IC90: time 96 hrs. In a few lines: as §1
Series [4] relates to Trypanosoma cruzi. Kind of series: Antitrypanosomal activity against intracellular Trypanosoma cruzi amastigote infected primary peritoneal mouse macrophages assessed as reduction in infection rate. The format is functional. In a few lines: as §1
Series [5] has as its system Trypanosoma cruzi. Kind of series: Antitrypanosomal activity against Trypanosoma cruzi Tulahuen CL2 amastigotes expressing beta galactosidase infected in human MRC5 cells assessed as reduction in parasite burden using chlorophenol red beta-D-galactopyranoside as substrate and measured after 7 days by spectrophotometric analysis. The following applies: Tulahuen CL2, MRC5, 168 h. The format is functional, organism-based. Put shortly:
(§2)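 T. cruzi Tulahuen CL2 β-galactosidase strain grown in MRC-5 cells (MEM, 5% heat-inactivated FCS, 37 °C, 5% CO2). MRC-5 cells (4 x 10^3/well) plus parasites (4 x 10^4/well) exposed 7 days to 4-fold dilutions from 64 µM down; final DMSO <1%. CPRG with Nonidet added, absorbance at 540 nm after 4 h. IC50 calculated against untreated-infected (100%) and non-infected (0%) controls. SI = MRC-5 CC50/IC50.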

Series [6] is described as follows: Cytotoxicity against primary peritoneal mouse macrophages assessed as reduction in cell viability measured after 24 hrs by colorimetric assay. The format is toxicity, cell-based, Peritoneal macrophage.
Series [7] in a line: Passive permeability of the compound at 10 uM at pH 6.5 to 7.4 donor portion/acceptor portion by PAPMA assay. It is filed as ADME. The following applies: not told, read-out: permeability. In a few lines: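 PAMPA on pre-coated membranes. Donor holds 10 µM compound in PBS pH 6.5; acceptor holds PBS pH 7.4. Incubated 5 h at 37 °C. Donor, acceptor and initial donor samples quenched and quantified by LC-MS/MS to calculate effective permeability (Pe). Run in triplicate.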

Series [8] is described as follows: Selectivity index, ratio of CC50 for cytotoxicity against human MRC5 cells to EC50 for Trypanosoma cruzi Tulahuen CL2 amastigotes expressing beta galactosidase infected in human MRC5 cells. It is filed as toxicity, cell-based. Particulars: read-out: Selectivity Index. In a few lines: as §2
Series [9] is described as follows: Cytotoxicity against rat L6 cells assessed as reduction in cell viability measured after 24 hrs by colorimetric assay. The format is toxicity, cell-based.
Series [10] in a line: Kinetic solubility of the compound at pH 2 PBS buffer measured after 24 hrs shaken by LC-MS/MS analysis. Particulars: read-out: Kinetic_solubility. It is filed as physicochemical. In a few lines:
(§3)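 Compounds from 10 mM DMSO stocks diluted in PBS pH 7.4 or pH 2.0 to 250 µM final, 2.5% DMSO, in duplicate. Shaken 24 ± 1 h at 200 rpm, room temperature, then centrifuged to remove precipitate. Supernatant quantified by LC-MS/MS against per-compound calibration at 1–50 µM.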

Series [11] is described as follows: Metabolic stability in CD1 mouse liver microsomes assessed as intrinsic clearance measured upto 60 mins by LC-MS/MS analysis. The format is ADME. Particulars: read-out: CLH. In a few lines: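 CD1 mouse liver microsomes at 0.25 mg/mL, compound at 0.5 µM, pH 7.4, 37 °C, started with NADPH. Sampled at 0, 5, 10, 20, 30 and 60 min and quenched with acetonitrile:methanol containing tolbutamide. Measured by LC-MS/MS; CLint (k × 1000/0.25, µL/min/mg) derived by non-linear regression of % remaining over time.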
On the technique in general: Liver microsomes are vesicles of endoplasmic reticulum, rich in cytochrome P450 enzymes.

The nature of series [12]: Cytotoxicity against mouse 3T3 cells assessed as reduction in cell viability measured after 24 hrs by colorimetric assay. It is filed as toxicity, cell-based. The following applies: NIH3T3 cells.
Series [13] in a line: Cytotoxicity against human MRC5 cells assessed as reduction in cell viability measured after 24 hrs by colorimetric assay. It is filed as toxicity, cell-based.
Series [14] in a line: Kinetic solubility of the compound at pH 7.4 PBS buffer measured after 24 hrs shaken by LC-MS/MS analysis. It is filed as physicochemical. Particulars: read-out: Kinetic_solubility. In a few lines:
as §3

Series [15] can be described thus: Cytotoxicity against human HepG2 cells assessed as reduction in cell viability measured after 24 hrs by colorimetric assay. It is filed as toxicity, cell-based.
Series [16] in a line: Drug metabolism in S9 cells assessed as turnover. Particulars: mouse.

By IC50 is commonly meant the midpoint of a concentration-inhibition curve. For orientation: IC90 means the concentration at which the effect reaches the 90% level. As for `O=C(Cn1ccnc1[N+](=O)[O-])NCc1ccccc1` [BENZNIDAZOLE], in the series on Trypanosoma cruzi [1], the Activity is 99%. In the series on Trypanosoma cruzi [2], the IC50 was determined as 2.57 µM. In the series on Trypanosoma cruzi [3], the IC50 stood at 2.62 µM and the IC90 came out at 12.6 µM. Also, the “inhibition (INH)” value with Trypanosoma cruzi [4] worked out at 94%.
Consider `CC[C@@H]([C@H](C)O)n1ncn(-c2ccc(N3CCN(c4ccc(OC[C@@H]5CO[C@@](Cn6cncn6)(c6ccc(F)cc6F)C5)cc4)CC3)cc2)c1=O` [POSACONAZOLE], for which the Activity in the series on Trypanosoma cruzi [1] is 100%. In addition, the IC50 with Trypanosoma cruzi [2] stood at 0.002 µM. In the series with Trypanosoma cruzi [3], the IC50 was 0.001 µM and the IC90 came to 0.002 µM. Moreover, in the series with Trypanosoma cruzi [4], the “inhibition (INH)” value was 98%.
As a reminder, the CC50 is the concentration at which the toxic effect on the cells reaches its halfway point. On to `N#Cc1ccc2nc(NC(=O)c3ccc(C(F)(F)F)nc3)n(CC(F)(F)F)c2c1`, for which the Activity in the series on Trypanosoma cruzi [1] is 99%. Besides, the IC50 with Trypanosoma cruzi [5] amounted to 2.6 µM; with Trypanosoma cruzi [3], 0.19 µM. Moreover, the CC50 at 24 h in series [6] was 8 µM; in series [9], 18 µM; in [12], greater than 40 µM; in series [13] it was greater than 64 µM; in series [15], 1.1 µM. In addition, the Papp at 10 µM in series [7] was found to be 5.4 ×10⁻⁶ cm/s. Further, in series [8], the selectivity ratio was greater than 25. In addition, in the series with Trypanosoma cruzi [3], the concentration for an effect of 90% (IC90) came to 0.57 µM. Also, the solubility kinetic at 24 h in series [10] and in series [14] was less than 1 µM throughout. Also, the “inhibition (INH)” value in the series with Trypanosoma cruzi [4] is on record as 98%. Besides, the microsomal CLint in [11] turned out to be 18 µL/min/mg.
On to `N#Cc1ccc2nc(NC(=O)c3ccnc(C(F)(F)F)c3)n(CC(F)(F)F)c2c1`, for which the Activity with Trypanosoma cruzi [1] stood at 98%. The IC50 with Trypanosoma cruzi [5] turned out to be 0.28 µM; in the series on Trypanosoma cruzi [2], 1.32 µM; with Trypanosoma cruzi [3], 0.14 µM. The cytotoxic concentration (CC50) at 24 h in [6] was 4 µM; in series [9], 50 µM; in [12], greater than 40 µM; in series [13], greater than 64 µM; in series [15] it was 2.4 µM. In [7], the Papp at 10 µM was 2.3 ×10⁻⁶ cm/s. The selectivity ratio in [8] is greater than 231. In the series with Trypanosoma cruzi [3], the IC90 came out at 0.31 µM. The solubility kinetic at 24 h in [10] and in series [14] was less than 1 µM each time. In addition, the “inhibition (INH)” value with Trypanosoma cruzi [4] was 91%. Also, the microsomal CLint in series [11] is 27 µL/min/mg.
Turning to `N#Cc1ccc2nc(NC(=O)c3cc(C(F)(F)F)n[nH]3)n(CC(F)(F)F)c2c1`, the Activity in the series with Trypanosoma cruzi [1] was 99%. For the same compound, the IC50 came to 1.5 µM in the series with Trypanosoma cruzi [5] and 0.57 µM with Trypanosoma cruzi [3]. Besides, the CC50 at 24 h is 25 µM in series [6]; 12 µM in series [9]; greater than 40 µM in [12]; greater than 64 µM in series [13]; 1.8 µM in [15]. In addition, in series [7], the Papp at 10 µM was 2 ×10⁻⁶ cm/s. The selectivity ratio in series [8] was greater than 42. Besides, in the series on Trypanosoma cruzi [3], the IC90 was found to be 0.88 µM. In addition, the solubility kinetic at 24 h in series [10] and in [14] was less than 1 µM each time. In addition, the “inhibition (INH)” value with Trypanosoma cruzi [4] was 97%. In series [11], the microsomal CLint was determined as 25 µL/min/mg.
In the case of `CCCn1c(NC(=O)c2cccnc2)nc2cc(F)ccc21`, in the series on Trypanosoma cruzi [5], the half-inhibitory concentration (IC50) amounted to 8.2 µM. Moreover, in series [8], the selectivity ratio was greater than 8. Besides, the microsomal CLint in [11] turned out to be 164 µL/min/mg. The metabolised in [16] was determined as 1.91%.
Take `CCCn1c(NC(=O)c2ccccn2)nc2cc(F)ccc21`: the IC50 in the series with Trypanosoma cruzi [5] came out at 1.1 µM. In [8], the selectivity ratio amounted to 7. For the same compound, the microsomal CLint in [11] turned out to be 413 µL/min/mg. Further, in [16], the metabolised was found to be 66.2%.
On to `Cn1ccc(C(=O)Nc2nc3ccc(C#N)cc3n2CC(F)(F)F)n1`, for which the IC50 in the series with Trypanosoma cruzi [5] was determined as 64 µM. Besides, the selectivity ratio in series [8] is 1. Moreover, the microsomal CLint in series [11] was found to be 73 µL/min/mg.
For `Cn1nc(C(F)(F)F)cc1C(=O)Nc1nc2ccc(C#N)cc2n1CCF`, in the series with Trypanosoma cruzi [5], the IC50 was 2.1 µM. Moreover, in series [8], the selectivity ratio amounted to 11. The microsomal CLint in series [11] worked out at 39 µL/min/mg.
With `Cn1nccc1C(=O)Nc1nc2cc(CN3CCOCC3)ccc2n1CC(F)(F)F`, the IC50 with Trypanosoma cruzi [5] came to 8.3 µM. Besides, in series [8], the selectivity ratio is 5. For the same compound, the microsomal CLint in series [11] came out at 23 µL/min/mg.
For `COCCn1c(NC(=O)c2ccnn2C)nc2ccc(C#N)cc21` the same measures were 8.8 µM, greater than 7 and 98 µL/min/mg.
As to `CCCn1c(NC(=O)c2cccnc2)nc2ccc(C#N)cc21`, the IC50 in the series on Trypanosoma cruzi [5] worked out at 18 µM. Moreover, the selectivity ratio in [8] was greater than 4. Moreover, the microsomal CLint in series [11] worked out at 200 µL/min/mg.
Turning to `CC(C)(C)Cn1c(NC(=O)c2cc(C(F)(F)F)n[nH]2)nc2cc(C#N)cnc21`, in the series with Trypanosoma cruzi [5], the IC50 worked out at 1.5 µM. Further, the selectivity ratio in series [8] turned out to be 3. Also, the microsomal CLint in series [11] was 23 µL/min/mg.
With `Cn1nc(C(F)(F)F)cc1C(=O)Nc1nc2ccc(C#N)cc2n1CC(F)(F)F`, the Activity with Trypanosoma cruzi [1] was 99%. Further, the IC50 in the series on Trypanosoma cruzi [5] was 0.23 µM; in the series on Trypanosoma cruzi [2], 0.99 µM; in the series with Trypanosoma cruzi [3], 0.19 µM. Besides, the cytotoxic concentration (CC50) at 24 h in [6] was 1 µM; in series [9], 19 µM; in series [12], greater than 40 µM; in series [13], 8 µM; in series [15] it was 1.1 µM. Further, in [7], the Papp at 10 µM was determined as 2.4 ×10⁻⁶ cm/s. For the same compound, in series [8], the selectivity ratio is 34. The concentration for an effect of 90% (IC90) in the series on Trypanosoma cruzi [3] was 0.36 µM. Further, the solubility kinetic at 24 h in [10] and in series [14] was less than 1 µM throughout. In addition, in the series with Trypanosoma cruzi [4], the “inhibition (INH)” value turned out to be 97%. Besides, the microsomal CLint in series [11] is 28 µL/min/mg.
